From ChEMBL document CHEMBL1124249 (J Med Chem, 1988)

Experiments:
Cavia porcellus = species: Cavia porcellus; test: Inhibitory potency evaluated against electrically evoked contractions of guinea pig ileum; assay type: functional, organism-based
Method in brief: (§1)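 Electrically stimulated twitch of isolated guinea pig ileum (μ assay). IC50 is the concentration giving half-maximal twitch inhibition, taken from six to eight computed log dose-response curves with six concentrations each. [Met]enkephalin IC50 was run on the same preparation. Each IC50 was corrected by the ratio of the mean of all [Met]enkephalin IC50s to that assay's [Met]enkephalin IC50.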

Mus musculus = species: Mus musculus; test: Inhibitory potency evaluated against electrically evoked contractions of mouse vas deferens; assay type: functional, organism-based
Method in brief: as §1, with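 “mouse vas deferens (δ” for “guinea pig ileum (μ”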

[1] = target: Delta-type opioid receptor (Rattus norvegicus, UniProt P33533); test: Inhibition of [3H]DTLET binding torat brain membrane Opioid receptor delta 1
Mu-type opioid receptor = Mu-type opioid receptor (Rattus norvegicus, UniProt P33535); test: Inhibition of [3H]DAGO binding to rat brain membrane Opioid receptor mu 1
[2] = Ratio of IC50 for MVD to GPI; assay type: functional

Delta-type opioid receptor, sequence (P33533 whole entry): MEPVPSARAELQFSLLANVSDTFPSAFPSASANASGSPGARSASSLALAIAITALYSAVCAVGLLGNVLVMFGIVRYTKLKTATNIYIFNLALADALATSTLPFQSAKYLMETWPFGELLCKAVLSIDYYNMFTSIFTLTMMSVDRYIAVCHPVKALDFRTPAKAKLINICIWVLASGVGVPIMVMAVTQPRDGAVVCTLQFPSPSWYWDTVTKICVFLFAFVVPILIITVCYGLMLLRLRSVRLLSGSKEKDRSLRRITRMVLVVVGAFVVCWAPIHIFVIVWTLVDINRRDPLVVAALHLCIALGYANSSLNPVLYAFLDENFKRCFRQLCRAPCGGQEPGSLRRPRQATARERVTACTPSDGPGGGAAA
Mu-type opioid receptor, sequence (P33535 whole entry): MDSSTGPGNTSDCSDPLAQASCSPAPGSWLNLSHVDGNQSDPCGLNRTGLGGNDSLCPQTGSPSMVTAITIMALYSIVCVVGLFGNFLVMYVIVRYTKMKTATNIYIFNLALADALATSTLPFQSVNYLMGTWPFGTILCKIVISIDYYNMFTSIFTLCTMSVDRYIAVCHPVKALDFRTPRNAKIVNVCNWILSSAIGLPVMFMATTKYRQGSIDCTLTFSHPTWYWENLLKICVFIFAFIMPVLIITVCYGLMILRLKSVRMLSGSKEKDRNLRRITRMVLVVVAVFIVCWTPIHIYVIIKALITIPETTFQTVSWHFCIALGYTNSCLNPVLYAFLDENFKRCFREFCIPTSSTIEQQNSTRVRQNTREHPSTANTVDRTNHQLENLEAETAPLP

CC(C)C[C@H](NC(=O)[C@H](Cc1ccccc1)NC(=O)CNC(=O)[C@@H](CO)NC(=O)[C@@H](N)Cc1ccc(O)cc1)C(=O)N[C@H](C(=O)O)[C@@H](C)OC(C)(C)C
IC50 (Cavia porcellus): 0.202 µM
IC50 (Mus musculus): 0.00084 µM
Ki [1]: 0.00635 µM
Ki (Mu-type opioid receptor): 0.185 µM
Ratio [2]: 0.0041

CC(C)C[C@H](NC(=O)[C@H](Cc1ccccc1)NC(=O)CNC(=O)[C@@H](COCc1ccccc1)NC(=O)[C@@H](N)Cc1ccc(O)cc1)C(=O)N[C@H](C(=O)O)[C@@H](C)O
IC50 (Cavia porcellus): 0.0833 µM
IC50 (Mus musculus): 0.00035 µM
Ki [1]: 0.00147 µM
Ki (Mu-type opioid receptor): 0.0421 µM
Ratio [2]: 0.0042

CC(C)C[C@H](NC(=O)[C@H](Cc1ccccc1)NC(=O)CNC(=O)[C@@H](COC(C)(C)C)NC(=O)[C@@H](N)Cc1ccc(O)cc1)C(=O)N[C@H](C(=O)O)[C@@H](C)O
IC50 (Cavia porcellus): 1.79 µM
IC50 (Mus musculus): 0.00107 µM
Ki [1]: 0.00614 µM
Ki (Mu-type opioid receptor): 0.374 µM
Ratio [2]: 0.0006

CC(C)C[C@H](NC(=O)[C@H](Cc1ccccc1)NC(=O)CNC(=O)[C@@H](NC(=O)[C@@H](N)Cc1ccc(O)cc1)[C@@H](C)O)C(=O)N[C@H](C(=O)O)[C@@H](C)OC(C)(C)C
IC50 (Cavia porcellus): 0.204 µM
IC50 (Mus musculus): 0.00075 µM
Ki [1]: 0.0031 µM
Ki (Mu-type opioid receptor): 0.0646 µM
Ratio [2]: 0.0037

CC(C)C[C@H](NC(=O)[C@H](Cc1ccccc1)NC(=O)CNC(=O)[C@@H](NC(=O)[C@@H](N)Cc1ccc(O)cc1)[C@@H](C)OC(C)(C)C)C(=O)N[C@H](C(=O)O)[C@@H](C)O
Ki [1]: 13 µM
Ki (Mu-type opioid receptor): > 100 µM

CSCC[C@H](NC(=O)[C@H](Cc1ccccc1)NC(=O)CNC(=O)CNC(=O)[C@@H](N)Cc1ccc(O)cc1)C(=O)O
IC50 (Cavia porcellus): 0.2 µM
IC50 (Mus musculus): 0.013 µM

CC(C)C[C@H](NC(=O)[C@H](Cc1ccccc1)NC(=O)CNC(=O)[C@@H](COC(C)(C)C)NC(=O)[C@@H](N)Cc1ccc(O)cc1)C(=O)N[C@H](C(=O)O)[C@@H](C)OC(C)(C)C
IC50 (Cavia porcellus): 2.79 µM
IC50 (Mus musculus): 0.0006 µM
Ki [1]: 0.00468 µM
Ki (Mu-type opioid receptor): 0.475 µM
Ratio [2]: 0.00021

CC(C)C[C@H](NC(=O)[C@H](Cc1ccccc1)NC(=O)CNC(=O)[C@@H](CO)NC(=O)[C@@H](N)Cc1ccc(O)cc1)C(=O)N[C@H](C(=O)O)[C@@H](C)O
IC50 (Cavia porcellus): 0.406 µM
IC50 (Mus musculus): 0.0004 µM
Ratio [2]: 0.001

CC(C)C[C@H](NC(=O)[C@H](Cc1ccccc1)NC(=O)CNC(=O)[C@H](NC(=O)[C@@H](N)Cc1ccc(O)cc1)[C@@H](C)OC(C)(C)C)C(=O)N[C@H](C(=O)O)[C@@H](C)O
IC50 (Cavia porcellus): 11.4 µM
IC50 (Mus musculus): 1.19 µM
Ki [1]: 0.866 µM
Ki (Mu-type opioid receptor): 4.5 µM
Ratio [2]: 0.1

CC(C)C[C@H](NC(=O)[C@H](Cc1ccccc1)NC(=O)CNC(=O)[C@@H](NC(=O)[C@@H](N)Cc1ccc(O)cc1)[C@@H](C)O)C(=O)N[C@H](C(=O)O)[C@@H](C)O
IC50 (Cavia porcellus): 0.46 µM
IC50 (Mus musculus): 0.00015 µM
Ki [1]: 0.00135 µM
Ki (Mu-type opioid receptor): 0.0233 µM
Ratio [2]: 0.0003
